Measured values reported in article PMC4973392 (Angewandte Chemie (International ed. in English), 2016).

Experiments:
[1] = target: T1, Ubc9 (Homo sapiens, UniProt P63279); type: biochemical; conditions: SUMO-1 conjugation to peptide substrate
[2] = target: T1, Ubc9; experiment: 1H-15N HSQC NMR chemical shift perturbation; type: binding
Outline: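 1H-15N HSQC spectra recorded with 200 μM Ubc9 in a solution saturated with the test compound. Chemical shifts of selected residues were compared between apo and compound-bound protein.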

[3] = target: T2, E1-SUMO thioester (Homo sapiens, UniProt Q9UBE0+Q9UBT2); experiment: E1-SUMO thioester formation with fluorescently labeled SUMO-1; type: biochemical; conditions: at relevant concentrations
T2 sequence (Q9UBE0 1-346): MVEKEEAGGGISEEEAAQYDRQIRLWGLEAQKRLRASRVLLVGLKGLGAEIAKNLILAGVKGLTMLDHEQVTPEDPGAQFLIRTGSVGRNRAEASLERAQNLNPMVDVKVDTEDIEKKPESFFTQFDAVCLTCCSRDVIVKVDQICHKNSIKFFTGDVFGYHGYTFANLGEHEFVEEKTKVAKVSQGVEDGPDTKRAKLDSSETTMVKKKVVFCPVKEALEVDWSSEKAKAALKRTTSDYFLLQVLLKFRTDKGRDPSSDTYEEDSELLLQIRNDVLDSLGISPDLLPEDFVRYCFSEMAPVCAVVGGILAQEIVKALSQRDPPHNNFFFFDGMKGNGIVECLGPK
T2 sequence (Q9UBT2 1-640): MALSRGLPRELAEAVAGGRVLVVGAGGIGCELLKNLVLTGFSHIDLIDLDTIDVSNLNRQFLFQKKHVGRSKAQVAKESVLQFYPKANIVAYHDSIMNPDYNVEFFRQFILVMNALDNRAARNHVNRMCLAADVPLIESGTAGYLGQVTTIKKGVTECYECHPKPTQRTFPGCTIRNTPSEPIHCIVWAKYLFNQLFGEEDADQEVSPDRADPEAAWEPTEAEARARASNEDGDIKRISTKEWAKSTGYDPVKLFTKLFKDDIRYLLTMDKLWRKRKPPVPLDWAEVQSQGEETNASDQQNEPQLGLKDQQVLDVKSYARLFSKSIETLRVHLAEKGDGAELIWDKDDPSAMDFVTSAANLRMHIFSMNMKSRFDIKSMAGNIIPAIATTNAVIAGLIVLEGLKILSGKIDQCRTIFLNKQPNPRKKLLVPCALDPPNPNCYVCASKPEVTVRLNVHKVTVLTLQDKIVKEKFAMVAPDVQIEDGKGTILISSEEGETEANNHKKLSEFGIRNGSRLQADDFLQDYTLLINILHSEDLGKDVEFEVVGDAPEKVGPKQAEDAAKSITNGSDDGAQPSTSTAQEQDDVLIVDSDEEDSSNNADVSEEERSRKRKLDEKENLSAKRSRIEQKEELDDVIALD
Outline: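 E1–SUMO thioester formation was followed using fluorescently labeled SUMO-1 in the presence of the test compound. The negative-control lane omitted E1.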

[4] = target: E2-SUMO thioester (Homo sapiens, UniProt P63279); experiment: E2-SUMO thioester formation with fluorescently labeled SUMO-1; type: biochemical; conditions: at concentrations that correlated well with the IC50
Sequence of E2-SUMO thioester (P63279 whole entry, the tested form may be a part): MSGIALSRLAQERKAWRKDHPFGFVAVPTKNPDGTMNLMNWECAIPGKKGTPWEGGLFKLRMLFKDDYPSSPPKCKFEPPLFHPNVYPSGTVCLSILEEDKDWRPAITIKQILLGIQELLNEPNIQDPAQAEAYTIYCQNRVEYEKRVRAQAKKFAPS

[5] = tested on: RanGAP1 sumoylation; experiment: conjugation of SUMO to recombinant protein fragment of RanGAP1; type: biochemical
[6] = tested on: IκBα sumoylation; experiment: conjugation of SUMO to full-length recombinant IκBα; type: biochemical
[7] = target: Ubc9-K59A mutant (Homo sapiens, UniProt P63279, K59A); experiment: sumoylation of fluorescent substrate peptide with Ubc9-K59A mutant; type: biochemical; conditions: at any concentration
Sequence of Ubc9-K59A mutant (P63279 whole entry K59A): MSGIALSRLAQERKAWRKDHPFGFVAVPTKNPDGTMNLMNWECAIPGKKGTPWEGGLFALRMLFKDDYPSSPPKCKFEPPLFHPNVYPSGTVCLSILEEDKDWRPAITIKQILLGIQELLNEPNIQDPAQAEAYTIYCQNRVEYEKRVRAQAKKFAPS

[8] = target: Ubc9-E42A mutant (Homo sapiens, UniProt P63279, E42A); experiment: sumoylation of fluorescent substrate peptide with Ubc9-E42A mutant; type: biochemical; conditions: at any concentration
Sequence of Ubc9-E42A mutant (P63279 whole entry E42A): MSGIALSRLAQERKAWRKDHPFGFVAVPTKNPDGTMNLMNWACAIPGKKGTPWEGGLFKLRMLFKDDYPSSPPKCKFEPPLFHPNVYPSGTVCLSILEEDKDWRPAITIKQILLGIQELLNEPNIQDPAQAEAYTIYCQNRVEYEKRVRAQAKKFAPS

T1 sequence (P63279 whole entry): as the sequence (P63279 whole entry, the tested form may be a part) above

SMILES: Oc1ccccc1-c1ccccc1O [compound 1, 2,2′-bisphenol]
- IC50 [1]: 5.8 ± 0.1 mM
- binding to Ubc9 in solution (chemical shift perturbations) [2]: specific binding
- effect on formation of the E1-SUMO thioester [3]: no effect
- effect on formation of the E2-SUMO thioester [4]: inhibited
- effect on conjugation of SUMO to RanGAP1 fragment [5]: inhibited
- effect on conjugation of SUMO to IκBα [6]: inhibited
- inhibition of Ubc9 K59A mutant [7]: neither mutant was inhibited
- inhibition of Ubc9 E42A mutant [8]: neither mutant was inhibited
